Source: ChEMBL document CHEMBL1133116, “Synthesis and evaluation of 17-aliphatic heterocycle-substituted steroidal inhibitors of 17alpha-hydroxylase/C17-20-lyase (P450 17)” (J Med Chem, 2000)
Calls of active or inactive are those of the source. The rule behind the calls is not given here.

Assays:
[1] = target: T1, Steroid 17-alpha-hydroxylase/17,20 lyase (Homo sapiens, UniProt P05093); assay: Binding affinity for Cytochrome P450 17 from human testicular microsomes
T1 sequence (P05093 whole entry): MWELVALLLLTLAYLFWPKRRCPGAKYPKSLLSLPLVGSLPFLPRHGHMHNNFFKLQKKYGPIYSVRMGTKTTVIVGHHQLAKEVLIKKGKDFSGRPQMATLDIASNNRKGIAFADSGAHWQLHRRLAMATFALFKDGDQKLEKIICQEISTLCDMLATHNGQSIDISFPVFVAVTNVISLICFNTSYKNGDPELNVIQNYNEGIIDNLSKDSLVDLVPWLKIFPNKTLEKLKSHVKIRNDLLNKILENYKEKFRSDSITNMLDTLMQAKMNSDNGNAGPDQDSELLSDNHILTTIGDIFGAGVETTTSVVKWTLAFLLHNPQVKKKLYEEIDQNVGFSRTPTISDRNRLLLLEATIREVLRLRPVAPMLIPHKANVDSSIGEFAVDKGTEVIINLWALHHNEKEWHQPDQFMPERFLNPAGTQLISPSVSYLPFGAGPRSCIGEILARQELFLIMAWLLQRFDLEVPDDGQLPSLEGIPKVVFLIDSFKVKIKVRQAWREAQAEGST
How it was run: (§1)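 Ki was determined by the method of Lee and Wilson in the testicular microsome P450 17 assay. Inhibitor was used between its IC40 and IC70 values, with progesterone at 1.25–20 µM and 15 min incubation. All other parameters matched the regular assay. Kinetics were analysed by Lineweaver-Burk plot.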

[2] = target: T2, Steroid 17-alpha-hydroxylase/17,20 lyase (Rattus norvegicus, UniProt P11715); assay: Inhibition of Cytochrome P450 17 from rat testicular microsomes
T2 sequence (P11715 whole entry): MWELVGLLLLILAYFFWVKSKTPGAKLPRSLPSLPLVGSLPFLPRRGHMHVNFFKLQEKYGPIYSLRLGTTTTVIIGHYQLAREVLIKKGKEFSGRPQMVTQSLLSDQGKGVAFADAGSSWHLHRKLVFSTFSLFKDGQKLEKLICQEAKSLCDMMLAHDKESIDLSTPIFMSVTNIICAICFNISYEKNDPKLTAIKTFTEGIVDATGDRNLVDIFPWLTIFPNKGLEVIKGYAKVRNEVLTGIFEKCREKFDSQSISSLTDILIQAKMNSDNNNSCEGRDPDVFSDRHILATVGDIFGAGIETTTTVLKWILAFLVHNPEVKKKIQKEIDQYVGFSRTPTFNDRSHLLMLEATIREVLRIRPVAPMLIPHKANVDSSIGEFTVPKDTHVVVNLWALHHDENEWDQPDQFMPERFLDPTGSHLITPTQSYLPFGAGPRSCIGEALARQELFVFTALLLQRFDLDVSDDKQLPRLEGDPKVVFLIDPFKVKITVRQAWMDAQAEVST
How it was run: (§2)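 Rat testicular microsomes incubated with progesterone substrate at 25 µM. Products were quantified by reverse-phase HPLC with UV detection. IC50 is the inhibitor concentration giving 50% inhibition, as the mean of at least two experiments, with deviations within 5%.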

[3] = target: T2, Steroid 17-alpha-hydroxylase/17,20 lyase; assay: Binding affinity for Cytochrome P450 17 from rat testicular microsomes; how it was run: as §1
[4] = target: T1, Steroid 17-alpha-hydroxylase/17,20 lyase; assay: Tested for inhibitory activity against Cytochrome P450 17 from human testicular microsomes
[5] = target: T3, Aromatase (Homo sapiens, UniProt P11511); assay: Inhibition of Cytochrome P450 19A1
T3 sequence (P11511 whole entry): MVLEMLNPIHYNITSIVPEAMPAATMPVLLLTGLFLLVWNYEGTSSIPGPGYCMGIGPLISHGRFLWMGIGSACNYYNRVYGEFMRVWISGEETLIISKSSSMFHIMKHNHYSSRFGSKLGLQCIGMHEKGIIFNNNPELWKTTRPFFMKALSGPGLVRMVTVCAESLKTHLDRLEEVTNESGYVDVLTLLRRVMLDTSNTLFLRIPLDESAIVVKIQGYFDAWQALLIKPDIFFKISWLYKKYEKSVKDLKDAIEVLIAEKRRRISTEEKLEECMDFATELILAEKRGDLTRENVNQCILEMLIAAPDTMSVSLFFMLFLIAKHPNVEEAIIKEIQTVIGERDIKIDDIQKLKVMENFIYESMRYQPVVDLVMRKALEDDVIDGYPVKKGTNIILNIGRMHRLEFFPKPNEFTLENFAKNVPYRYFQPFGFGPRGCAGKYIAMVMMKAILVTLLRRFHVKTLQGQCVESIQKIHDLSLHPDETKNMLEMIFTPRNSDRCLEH

[6] = target: T4, Thromboxane-A synthase (Homo sapiens, UniProt P24557); assay: Inhibition of thromboxane synthase P450 TXA2
T4 sequence (P24557 whole entry): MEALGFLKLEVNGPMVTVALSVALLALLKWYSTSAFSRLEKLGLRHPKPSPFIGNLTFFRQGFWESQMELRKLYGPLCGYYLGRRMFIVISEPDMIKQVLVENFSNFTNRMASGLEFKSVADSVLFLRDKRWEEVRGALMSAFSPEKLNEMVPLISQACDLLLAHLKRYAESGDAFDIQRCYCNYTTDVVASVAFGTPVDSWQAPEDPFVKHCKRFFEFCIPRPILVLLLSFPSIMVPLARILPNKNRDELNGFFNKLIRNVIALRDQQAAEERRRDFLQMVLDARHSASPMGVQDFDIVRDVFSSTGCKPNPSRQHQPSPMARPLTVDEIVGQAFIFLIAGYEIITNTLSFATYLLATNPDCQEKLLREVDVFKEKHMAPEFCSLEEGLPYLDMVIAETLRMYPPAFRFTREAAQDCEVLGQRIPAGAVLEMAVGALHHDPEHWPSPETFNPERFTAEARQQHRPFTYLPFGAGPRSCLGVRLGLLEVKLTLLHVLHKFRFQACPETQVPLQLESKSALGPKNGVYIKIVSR

[7] = target: T5, Cholesterol side-chain cleavage enzyme, mitochondrial (Bos taurus, UniProt P00189); assay: Inhibition of P450 scc
T5 sequence (P00189 whole entry): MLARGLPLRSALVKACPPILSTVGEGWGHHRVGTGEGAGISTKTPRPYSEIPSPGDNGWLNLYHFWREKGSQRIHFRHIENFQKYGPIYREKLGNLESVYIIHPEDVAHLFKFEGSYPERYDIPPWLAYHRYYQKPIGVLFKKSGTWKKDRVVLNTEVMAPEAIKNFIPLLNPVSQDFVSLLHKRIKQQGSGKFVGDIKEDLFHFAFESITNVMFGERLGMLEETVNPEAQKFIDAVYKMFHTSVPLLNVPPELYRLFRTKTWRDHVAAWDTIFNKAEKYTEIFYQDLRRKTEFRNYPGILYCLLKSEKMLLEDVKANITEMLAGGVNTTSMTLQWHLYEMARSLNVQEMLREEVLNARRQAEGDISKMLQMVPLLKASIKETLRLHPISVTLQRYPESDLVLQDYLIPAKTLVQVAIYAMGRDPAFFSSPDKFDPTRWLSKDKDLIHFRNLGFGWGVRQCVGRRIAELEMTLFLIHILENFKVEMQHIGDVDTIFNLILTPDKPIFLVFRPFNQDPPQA

[8] = species on record: Rattus norvegicus; assay: Percent reduction in plasma testosterone after 2 hr; assay type: functional
How it was run: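 Adult male Sprague-Dawley rats, 7–8 per group, received a single intraperitoneal dose of 0.019 mmol/kg in olive oil/benzyl alcohol (95:5). Blood was taken by cardiac puncture under diethyl ether anesthesia at 2 h. Plasma testosterone was measured by RIA with [125I]testosterone, in ng/mL.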

[9] = species on record: Rattus norvegicus; assay: Percent reduction in plasma testosterone after 6 hr; ne means No effect; assay type: functional, organism-based
How it was run: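 Adult male Sprague-Dawley rats, 7–8 per group, received a single intraperitoneal dose of 0.019 mmol/kg in olive oil/benzyl alcohol (95:5). Blood was drawn by cardiac puncture under diethyl ether anesthesia at 6 h. Plasma testosterone was quantified by RIA using [125I]testosterone, in ng/mL.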

[10] = target: T6, 3-oxo-5-alpha-steroid 4-dehydrogenase 2 (Homo sapiens, UniProt P31213); assay: Inhibition of Steroid 5-alpha-reductase type 2 isozyme
T6 sequence (P31213 whole entry): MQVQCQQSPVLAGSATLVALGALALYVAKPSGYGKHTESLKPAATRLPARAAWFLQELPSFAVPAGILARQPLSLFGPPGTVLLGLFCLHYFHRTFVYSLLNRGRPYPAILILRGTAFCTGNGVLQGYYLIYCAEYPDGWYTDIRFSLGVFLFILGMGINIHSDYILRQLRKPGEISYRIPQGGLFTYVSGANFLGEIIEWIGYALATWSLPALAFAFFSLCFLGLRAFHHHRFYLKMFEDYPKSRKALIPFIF
How it was run: (§3)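 The enzyme source for the type II isozyme was prostate homogenate from patients with benign prostatic hyperplasia (BPH).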

[11] = target: T2, Steroid 17-alpha-hydroxylase/17,20 lyase; assay: Tested for inhibitory activity against Cytochrome P450 17 from rat testicular microsomes; how it was run: as §2
[12] = target: T6, 3-oxo-5-alpha-steroid 4-dehydrogenase 2; assay: Inhibition of steroid 5-alpha-reductase type II isozyme; how it was run: as §3
[13] = target: T7, 3-oxo-5-alpha-steroid 4-dehydrogenase 1 (Homo sapiens, UniProt P18405); assay: Inhibition of steroid 5-alpha-reductase type I isozyme
T7 sequence (P18405 whole entry): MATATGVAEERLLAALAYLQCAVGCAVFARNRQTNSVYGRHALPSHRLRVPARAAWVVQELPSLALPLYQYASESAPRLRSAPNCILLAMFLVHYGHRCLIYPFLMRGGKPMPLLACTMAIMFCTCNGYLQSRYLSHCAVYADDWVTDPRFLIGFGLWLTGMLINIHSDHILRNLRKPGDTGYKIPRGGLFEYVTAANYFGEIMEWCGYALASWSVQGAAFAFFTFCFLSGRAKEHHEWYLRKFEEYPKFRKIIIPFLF
How it was run: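 The enzyme source for the type I isozyme was the DU 145 cell line.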

[14] = target: T1, Steroid 17-alpha-hydroxylase/17,20 lyase; assay: Inhibition of Cytochrome P450 17 from human testicular microsomes at 2.5 uM; No inhibition
How it was run: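 Human testicular microsomes as P450 17 source, with progesterone in large excess (25 µM) as substrate. Inhibitor was tested at 2.5 µM. The 16α- and 17α-hydroxyprogesterone products were quantified by reverse-phase HPLC with UV detection. No lyase products form with the human enzyme. Values are means of at least two experiments.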

[15] = target: T1, Steroid 17-alpha-hydroxylase/17,20 lyase; assay: Inhibition of cytochrome P450 17A1 from human testicular microsomes; n.i. means No inhibition
How it was run: as §2, with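 “Human” for “Rat”, “The products, 16α- and 17α-hydroxyprogesterone,” for “Products”, “5%. "No inhibition" refers to 2.5 µM.” for “5%.”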

SMILES: C[C@]12CC[C@H]3[C@@H](CC=C4C[C@@H](O)CC[C@@]43C)[C@@H]1CC[C@@H]2[C@H]1CN1
- Ki [1]: 0.008 µM
- IC50 [2]: 0.21 µM
- Ki [3]: 0.003 µM
- IC50 [4]: 0.54 µM
- IC50 [5]: > 50 µM
- IC50 [6]: 4 µM
- IC50 [7]: > 25 µM
- Reduction [8]: 81%
- Reduction [9]: inactive
- IC50 [10]: 10 µM

SMILES: CC12CCC(=O)CC1=CCC1C2CCC2(C)C(CC3CN3)CCC12 (stereo not drawn)
- IC50 [11]: 1.32 µM
- IC50 [4]: 1.8 µM
- IC50 [12]: 9 µM
- IC50 [13]: 1.6 µM

SMILES: COC1CC[C@@]2(C)C(=CC[C@H]3[C@@H]4CC[C@H](C5CO5)[C@@]4(C)CC[C@@H]32)C1 (stereo partly drawn)
- IC50 [14]: Not Active
- IC50 [11]: > 125 µM

SMILES: C[C@]12CC[C@H]3[C@@H](CC=C4CC(O)CC[C@@]43C)[C@@H]1CC[C@H]2C1CS1 (stereo partly drawn)
- IC50 [11]: > 125 µM
- IC50 [4]: 1.8 µM

SMILES: C[C@]12CC[C@H]3[C@@H](CC=C4C[C@@H](O)CC[C@@]43C)C1=CC[C@@H]2[C@H]1CN1
- Ki [1]: 0.003 µM
- IC50 [11]: 0.43 µM
- Ki [3]: 0.007 µM
- IC50 [4]: 0.29 µM

SMILES: CC12CCC(O)CC1=CCC1C2CCC2(C)C(CC3CN3)CCC12 (stereo not drawn)
- Ki [1]: 0.006 µM
- IC50 [11]: 0.53 µM
- Ki [3]: 0.009 µM
- IC50 [4]: 0.4 µM
- IC50 [5]: 7.1 µM
- IC50 [6]: 35 µM
- IC50 [7]: 1 µM
- Reduction [8]: 84%

SMILES: C[C@]12CC[C@H]3[C@@H](CC=C4CC(O)CC[C@@]43C)[C@@H]1CC[C@@H]2[C@@H]1CN1 (single isomer, unassigned)
- IC50 [11]: 34 µM
- IC50 [4]: 1.52 µM

SMILES: C[C@]12CC[C@H]3C(CC=C4CC(=O)CC[C@@]43C)[C@@H]1CC[C@@H]2[C@@H]1CN1 (single isomer, unassigned)
- IC50 [11]: 34000 µM
- IC50 [4]: > 2.5 µM

SMILES: CC12CCC(O)CC1=CCC1C2CCC2(C)C(C3CCN3)CCC12 (stereo not drawn)
- IC50 [2]: > 125 µM
- IC50 [15]: Not Active

SMILES: C[C@]12CC[C@H]3[C@@H](CC=C4CC(=O)CC[C@@]43C)[C@@H]1CC[C@@H]2C1CO1 (stereo partly drawn)
- IC50 [11]: > 25 µM

SMILES: CC12CCC(O)CC1=CCC1C2CCC2(C)C(c3cc[nH]n3)=CCC12 (stereo not drawn)
- IC50 [2]: 0.18 µM
